A selection: hits, their analogues and other compounds. The true share with any hit is near 1.1%.
MT1-MMP act inh – inhibitors of human MT1-MMP activation. actives 0.061% (n = 360,000). AID 651647. HT1080 RFP-PRO-GFP cells, GFP/RFP ratio fluorescence, overnight; percent of plate control window, DMSO zero. GFP/RFP ratio change, % at 20 µM. P50281;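 active = GFP/RFP ratio change of at least 30% with cell ATP level not reduced by more than half and red fluorescence within 50% of control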
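Assay system: HT1080 cells carrying an RFP-PRO-GFP reporter | Dosing: Single dose of 20 µM compound, 1% DMSO final | Incubation: Cells overnight before dosing, compound overnight, 37 °C, 5% CO2 | Evaluation: GFP/RFP fluorescence ratio | Control set: DMSO and RFP-L50D-GFP cell wells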
NR2E3 ag-1 – activates human NR2E3 receptor; CHO-S Gal4-NCOR/VP16-NR2E3 two-hybrid, luciferase; inhibition of corepressor binding, % at 3.98 µM; actives 0.35% (n = 360,000);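 active = inhibition above the mean of all tested compounds plus 3 SD, cut at about 70% in these data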;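 note: 0% = DMSO with NR2E3 transfected cells and 100% = cells lacking NR2E3 construct; higher means lower luciferase signal from less NR2E3 corepressor binding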
NR2E3 ag-2 – agonists of human nuclear receptor NR2E3; GST-NR2E3/biotin-RetCOR TR-FRET, 1536-well; Q9Y5X4; actives 0.12% (n = 320,000); inhibition of corepressor binding, % at 4.78 µM; AID 2300;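 active = percent inhibition above the cutoff of mean plus 3 SD of all tested compounds, set per screening campaign, cut at about 20% in these data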;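 note: 0% = DMSO wells and 100% = biotin wells as full block of FRET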
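system = GST-tagged NR2E3 plus biotinylated RetCOR corepressor | input = 1.35 nM GST-NR2E3 | also added = 7 nM biotin-RetCOR | schedule = 5 h incubation at 4 °C | measured by = TR-FRET with europium anti-GST and streptavidin-D2, 340 nm excitation | read-out = percent loss of FRET ratio relative to control wells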
DAGLB inh – diacylglycerol lipase beta (human) inhibition | Q8NCG7 | HEK293T DAGLB membrane lysate, EnzChek fluorogenic substrate | inhibition, % at 5.17 µM | actives 0.059% (n = 340,000) | AID 504411; in the data active = inhibition above about 34%;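 note: 0% = enzyme with vehicle and 100% = wells lacking enzyme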
Target sequence (Q8NCG7 whole entry, looked up): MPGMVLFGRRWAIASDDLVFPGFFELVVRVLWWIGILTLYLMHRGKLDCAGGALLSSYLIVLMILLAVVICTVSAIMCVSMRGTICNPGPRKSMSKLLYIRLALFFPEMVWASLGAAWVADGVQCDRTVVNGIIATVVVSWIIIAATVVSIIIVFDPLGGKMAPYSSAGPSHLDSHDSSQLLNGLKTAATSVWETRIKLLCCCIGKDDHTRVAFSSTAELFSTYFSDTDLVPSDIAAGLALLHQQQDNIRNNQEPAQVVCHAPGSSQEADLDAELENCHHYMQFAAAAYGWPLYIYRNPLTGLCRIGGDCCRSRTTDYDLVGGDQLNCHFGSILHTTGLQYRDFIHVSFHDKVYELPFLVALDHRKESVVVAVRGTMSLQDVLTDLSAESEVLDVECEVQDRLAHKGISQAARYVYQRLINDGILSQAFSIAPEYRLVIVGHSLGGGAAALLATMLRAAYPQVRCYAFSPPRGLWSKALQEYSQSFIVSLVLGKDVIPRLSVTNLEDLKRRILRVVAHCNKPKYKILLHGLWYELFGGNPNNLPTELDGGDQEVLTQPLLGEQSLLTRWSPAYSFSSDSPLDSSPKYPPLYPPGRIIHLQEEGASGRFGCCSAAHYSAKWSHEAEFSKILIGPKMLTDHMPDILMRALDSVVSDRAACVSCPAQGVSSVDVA
Vif imaging – inhibitors of HIV Vif. actives 0.35% (n = 340,000). HEK293T cells, Vif self-association by quenched fluorescence, imaging, 24 h. inhibition, % at 7.49 µM; in the data active = inhibition above about 50%, passing the limit was not always enough; inconclusive = no clear call, values can overlap the other calls; inactive = below about 31%
core dimer inh – HCV core protein dimerization inhibition; TR-FRET GST/Flag-core106 dimerization, 1536-well; inhibition, % at 5 µM; actives 0.33% (n = 300,000); AID 1899;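 active = inhibition above the mean of all tested compounds plus 3 SD, set per screening campaign, cut at about 45% in these data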
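Material: GST/Flag-tagged HCV core106 proteins. Incubation: 4 h, 22.5 °C incubation. Read-out basis: inhibition (%) from 671 over 617 nm ratio. Measured by: TR-FRET, excitation 340 nm, emission 617 and 671 nm.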
NR2E3 ag conf – confirmation of human NR2E3 agonists. shares compounds with NR2E3 ag-1. CHO-S mammalian two-hybrid NR2E3-NCOR, luciferase luminescence. inhibition, % at 3.98 µM. actives 51% (n = 2,300). AID 624378;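 active = average inhibition above a cutoff equal to the mean inhibition of all tested compounds plus one SD, cut at about 70% in these data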;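 note: 0% = DMSO in NR2E3 cells and 100% = DMSO in cells lacking NR2E3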
VP16 counter – GAL4-VP16 reporter inhibition in NR2E3 agonist counterscreen | actives 29% (n = 2,300) | shares compounds with NR2E3 ag-1 | CHO-S GAL4-VP16 luciferase reporter, luminescence | inhibition, % at 3.98 µM | AID 624379;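 active = mean inhibition above a cutoff equal to the average over all tested compounds plus one standard deviation, cut at about 70% in these data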;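 note: luciferase from a UAS reporter driven by GAL4-VP16 transactivation; 0% = DMSO with VP16-transfected cells and 100% = DMSO with cells lacking VP16; higher means less reporter light so more repression of VP16 activity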
* hit, by the source's call; ? = inconclusive; nt = not tested or not shown.

SMILES	MT1-MMP act inh	NR2E3 ag-1	NR2E3 ag-2	DAGLB inh	Vif imaging	core dimer inh	NR2E3 ag conf	VP16 counter
COc1cc(OC)c(C(=O)N/N=C/c2ccoc2)cc1OC	3.3	-5.3	0.8	-1.1	16.0	-16.9	nt	nt
Cc1ccn2c(Nc3ccccc3C)c(-c3ccccn3)nc2c1	-3.1	97.1*	1.2	1.7	-2.6	0.7	44.4	8.2
c1ccc2[nH]c(CSc3nnc(-c4ccncc4)o3)nc2c1	0.7	70.2*	0.2	-3.3	14.5	-3.9	-29.6	9.7
Nc1ccc(Br)cc1-c1nc2ccccc2[nH]c1=O	-4.2	62.0	0.8	6.8	nt	0.5	91.1*	76.8*
O=C(c1cc(COc2ccc3ncccc3c2)on1)N1CCCC(O)C1 (stereo unspecified)	-4.5	5.4	2.2	1.9	-5.1	-2.5	nt	nt
Cc1c(C(=O)Nc2ccc(OC(F)(F)F)cc2)sc2nc3n(c(=O)c12)CCC3	-0.8	77.2*	0.6	0.8	3.2	4.5	87.6*	66.6
COc1ccc(C)cc1NC(=O)CSc1nc2scc(C)c2c(=O)[nH]1	4.7	83.9*	0.2	7.3	5.0	8.2	43.5	22.7
Cc1ccc(NC(=O)CN(C)C(=O)CSc2nnc(C)s2)cc1	0.6	-9.0	nt	0.8	?	nt	nt	nt
C=CCn1c(=O)c2c(nc3n2CCCN3CCc2ccc(OC)c(OC)c2)n(C)c1=O	-2.8	3.4	nt	1.3	-0.6	nt	nt	nt
Cc1cc(CN(C)C(=O)c2cc(COc3ccc4ncccc4c3)on2)on1	13.2	48.5	-0.3	0.1	-15.2	2.3	73.2*	63.2
COc1ccc(/C(N)=N/OC(=O)CN(C)S(=O)(=O)c2ccc(C)cc2)cc1	3.6	13.4	nt	-5.3	-7.5	nt	nt	nt
Cc1nc2ccc(NS(=O)(=O)c3ccc4c(c3)OCCO4)cc2s1	-5.1	94.2*	-4.2	2.0	-27.7	-6.0	97.3*	91.1*
CC(=O)Nc1nonc1NC(C)=O	0.1	-20.3	3.0	-0.7	2.9	-3.7	nt	nt
CCCn1c(NC(=O)c2ccc([N+](=O)[O-])o2)nc2ccccc21	-23.5	8.1	0.0	5.1	-5.3	20.1	nt	nt
O=C(NCCc1ccccc1F)c1ccc2c(c1)OCCO2	-0.2	72.2*	0.6	2.7	3.9	1.1	64.8	40.9
Cc1ccc2oc(C(=O)N(C)CCC(O)c3ccccc3)c(C)c2c1 (stereo unspecified)	1.3	-41.4	4.2	-9.4	-1.8	11.2	nt	nt
Cn1nnnc1Sc1ncnc2scc(-c3cccc(Br)c3)c12	-20.4	50.7	nt	7.9	-0.9	nt	26.2	45.6
COc1ccccc1-c1csc(C(O)c2ccccc2)n1 (stereo unspecified)	-0.7	-58.5	nt	nt	-14.0	nt	nt	nt
Cn1nc(C(=O)NCc2ccc(F)cc2)c2ccccc2c1=O	6.1	8.4	-2.5	-0.5	8.0	-2.7	nt	nt
c1ccc(-c2csc(-n3cccn3)n2)cc1	0.6	0.1	0.9	2.1	7.6	-4.0	nt	nt
c1cncc(CNc2ncnc3sccc23)c1	-3.4	2.8	0.2	-2.6	3.1	1.1	nt	nt
CCCN(C)C1CN(Cc2cn(Cc3ccccc3)nn2)S(=O)(=O)C1 (stereo unspecified)	1.3	22.0	nt	nt	nt	nt	nt	nt
Cc1ccc(S(=O)(=O)Nc2ccc3nc(C)sc3c2)cc1	-9.8	71.9*	1.9	-1.2	-0.3	4.3	88.5*	75.8*
COc1ccc2cc(S(=O)(=O)NCc3cccnc3)ccc2c1	-3.1	57.1	3.9	0.6	-4.5	-0.1	25.8	37.8
O=C1N=c2ccccc2=C1c1sc(=S)n(NC(=O)c2ccccc2)c1O	-0.9	-30.6	-1.5	2.6	1.9	-0.1	nt	nt
SMILES	MT1-MMP act inh	NR2E3 ag-1	NR2E3 ag-2	DAGLB inh	Vif imaging	core dimer inh	NR2E3 ag conf	VP16 counter
O=C(O)c1ccc(S(=O)(=O)NC2CCCc3ccccc32)cc1 (stereo unspecified)	-0.2	-8.1	2.6	0.8	13.1	-3.7	nt	nt
CCOc1ccc(Nc2cc(C)nc(-n3nc(C)cc3C)n2)cc1	8.7	83.6*	-2.4	0.9	nt	-1.4	28.4	32.0
NC(=O)c1cccc(-c2coc3c(C(=O)NCCc4ccccc4)cccc23)c1	7.2	-141.9	nt	nt	-12.4	nt	nt	nt
NS(=O)(=O)c1ccc(CCNS(=O)(=O)c2cccc(C(=O)O)c2)cc1	2.7	2.8	0.5	1.2	-5.4	-6.5	nt	nt
O=C(NCc1ccccc1)c1ccc2nccnc2c1	-6.8	-24.4	-6.3	1.5	-5.2	-0.9	nt	nt
Cc1ccc(C2(c3ccc(C)cc3)CC2C(=O)Nc2ccc([N+](=O)[O-])cc2O)cc1 (stereo unspecified)	5.0	100.2*	0.2	-4.2	-21.2	13.9	99.5*	89.9*
CN(C)c1ccc(N=Nc2ccccc2C(=O)OCC(=O)NC2CCCC2)cc1	2.6	-5.3	-5.1	33.1	7.2	-1.4	nt	nt
COCCn1c(=NC(=O)C2COc3ccccc3O2)sc2cc(S(N)(=O)=O)ccc21 (stereo unspecified)	-9.2	-2.6	-4.2	-0.1	nt	-0.7	nt	nt
Cc1cc(C)c(CN2CCN(C(=O)Cn3cnc4c(OCc5ccccc5)ncnc43)CC2)c(C)c1	15.9	71.4*	nt	-1.5	-2.8	nt	66.9	56.5
CCOC(=O)N=Nc1c(O)n(CC(=O)OC)c2ccccc12	0.4	2.2	-1.5	1.0	3.3	-7.0	nt	nt
Cn1nc(OCC(=O)O)cc1C(F)(F)F	1.5	-9.3	-4.6	0.0	13.5	3.9	nt	nt
Cn1c(Sc2nc3ccccc3n2C)nc2ccccc21	-1.9	76.5*	-1.5	-0.4	0.4	-2.8	57.9	18.6
CC1CCN(S(=O)(=O)c2ccc(Oc3ccc([N+](=O)[O-])cc3)cc2)CC1	-6.8	88.1*	3.0	-8.6	-13.2	3.3	91.1*	75.6*
COC(=O)[C@]12CCCCC=C1N(Cc1ccc3c(c1)OCO3)C(=O)[C@H](CC(=O)NCC13CC4CC(CC(C4)C1)C3)C2	-24.7	nt	nt	nt	nt	nt	nt	nt
CCN(CC(=O)Nc1c(F)cccc1F)C(=O)c1ccc(N2CCCCC2)c([N+](=O)[O-])c1	5.3	56.7	-2.5	5.5	-21.3	1.2	33.6	38.5
O=S(=O)(/C=C/C=C/S(=O)(=O)c1ccccc1)c1ccccc1	-2.3	84.7*	nt	-1.2	20.7	nt	79.6*	29.4
COc1ccc(CNC(=O)CN(Cc2ccc(F)cc2)C(=O)c2csnn2)cc1	-1.4	5.7	2.0	-2.1	15.5	-2.9	nt	nt
